In PubChem BioAssay AID463079 (The Scripps Research Institute Molecular Screening Center, 2010):
About 2,000 (0.61%) of roughly 330,000 compounds were called active.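 Rule for the calls: active = inhibition above that plate's mean sample inhibition plus 3 SD (cut at about 26% in these data); inactive = the rest.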 Shown is part of a subset that was picked to be rich in actives.

Assay: ATP-evoked calcium signal inhibitors, parental CHO, primary screen, counter-screen for OX1R antagonist project, cell-based, fluorescence, Fluo-8 calcium dye (AID 463079);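 note: 0% = ATP-challenged DMSO wells and 100% = DMSO wells without ATP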
Conditions: parental CHO-K1, ATP-induced calcium, Fluo-8 fluorescence; at 5.6 µM; active compounds read high
In short: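 Test system: parental CHO cells; detection: calcium-sensitive Fluo-8 fluorescence; evaluation: percent inhibition of calcium signal; also added: ATP as calcium-mobilizing challenge; repeats: one well per compound; control set: ATP-challenged DMSO wells low, unchallenged DMSO wells high; compound: single nominal dose of 5.6 µM per compound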
With `CN(C)S(=O)(=O)N1CCC(Oc2cccc(C(=O)NCCCC3CCCC3)c2)CC1` the inhibition was 23.8% (inactive).
For `O=C(NCCC(=O)N1O[C@@H]2C=C[C@H]1C2)OCC1c2ccccc2-c2ccccc21`, the inhibition was -10.5% (inactive).
For `CCOC(=O)N1CCN(C(=O)c2ccc(S(=O)(=O)Nc3cccc(C(F)(F)F)c3)cc2)CC1`, the inhibition was 10.1% (inactive).
In the case of `COc1ccc(S(=O)(=O)Nc2ccc3oc(C)c(C(C)=O)c3c2)cc1`, the inhibition is reported as 40.8% (active).
With `COCCCN1C(=O)C(=O)/C(=C(/O)c2ccc(S(=O)(=O)N3CCOCC3)cc2)C1c1ccc(F)cc1` (centres undefined) the inhibition was 14.2% (inactive).
In the case of `Cn1nccc1C(=O)NC1CCCc2c1cnn2-c1ccc(F)cc1F` (centres undefined), the inhibition is reported as 45.4% (active).
With `CCC(C)NC(=O)C1c2ccccc2Oc2ccccc21` (centres undefined) the inhibition was -11.6% (inactive).
For `CCN(Cc1ccncc1)C(=O)c1cccc(S(=O)(=O)N2CCOCC2)c1`, the inhibition was -16.1% (inactive).
In the case of `Cc1ccc(NC(=O)c2ccc(Cl)nc2)cc1S(=O)(=O)N1CCOCC1`, the inhibition is reported as -8.73% (inactive).
In the case of `CCCc1ccc(-c2c(C)sc(NC(=O)c3ccnn3C)c2C#N)cc1`, the inhibition is reported as 37% (active).
In the case of `CCCc1nnc(SCC(=O)Nc2ccc(C(=O)OCC)cc2)o1`, the inhibition is reported as -6.7% (inactive).
For `O=C(Nc1cccc([N+](=O)[O-])c1)c1ccc2c(c1)OCO2`, the inhibition was -1.24% (inactive).
With `COc1ccc(S(=O)(=O)NCCCc2ccccc2)cc1` the inhibition was 9.88% (inactive).
For `COCc1c(C(=O)OCC(=O)Nc2ccc(OC(F)F)cc2)oc2ccccc12`, the inhibition was -11.9% (inactive).
For `COC(=O)c1cc(Oc2ccc(S(=O)(=O)N3CCOCC3)cc2[N+](=O)[O-])cc(C(=O)OC)c1`, the inhibition was -3.52% (inactive).
For `O=c1cnnc(Nc2ccccc2)[nH]1`, the inhibition was -11.1% (inactive).
For `CCOC(=O)c1ccc(NC(=O)Cn2cnc3cc(C)c(C)cc32)cc1`, the inhibition was 56.1% (active).
With `CC1(C)C2CCC1(C)C(OC(=O)CCn1ccnc1)C2` (centres undefined) the inhibition was -13.9% (inactive).
With `COc1cc(C(=O)N2CCN(C/C=C/c3ccccc3)CC2)cc(OC)c1C` the inhibition was -10.8% (inactive).
With `Oc1ccccc1CN1CCN(C(c2ccccc2)c2ccccc2)CC1` the inhibition was -33.9% (inactive).
For `CCS(=O)(=O)c1ccc(O)c(NC(=O)COc2ccc(Cl)cc2)c1`, the inhibition was -4.26% (inactive).
In the case of `Cc1ccc(S(=O)(=O)NC(C(=O)N2CCOCCOCCOCCOCC2)c2ccccc2)cc1` (centres undefined), the inhibition is reported as -9.77% (inactive).
In the case of `CC1CCN(C(NC(=O)c2ccco2)C(=O)c2ccccc2)CC1` (centres undefined), the inhibition is reported as -6.97% (inactive).
In the case of `CC1(C)Cc2c(cnn2-c2cccc(F)c2)C(NC(=O)c2cc[n+]([O-])cc2)C1` (centres undefined), the inhibition is reported as -5.88% (inactive).
For `COc1ccc(S(=O)(=O)N2CCOCC2)cc1NC(=O)COc1ccccc1`, the inhibition was -8.66% (inactive).
With `CCOC(=O)C(Sc1ncc(C#N)c(N)n1)C(C)C` (centres undefined) the inhibition was -2.34% (inactive).
With `COC(=O)c1ccccc1Sc1c(/C=N/OCc2ccc(Cl)cc2)c(C(F)(F)F)nn1C` the inhibition was -7.11% (inactive).
For `CCOC(=O)CN(C(=O)COc1nc(-c2ccccc2)cc(C)c1C#N)c1ccc(F)cc1`, the inhibition was -20.7% (inactive).
With `CC(=O)c1ccc(NC(=S)NC(=O)CC(C)C)cc1` the inhibition was 7.82% (inactive).
For `Cc1cc(Cl)c2oc(C(=O)N(C)C(C)c3ccccn3)c(C)c2c1` (centres undefined), the inhibition was -25.6% (inactive).
With `O=C(NNC(=O)c1cnccc1C(F)(F)F)c1ccc(Cl)cc1` the inhibition was -3% (inactive).
With `CCC(=O)Nc1ccc(-c2ccc(N3CCCCC3)nn2)cc1` the inhibition was -16% (inactive).
For `CCOC(=O)COn1c(=O)c(-c2ccc(OCC)cc2)[n+]([O-])c2ccccc21`, the inhibition was -6.3% (inactive).
In the case of `CC(=O)N1CCCc2cc(S(=O)(=O)N3CCCC(C(=O)N4CCN(c5cccc(Cl)c5)CC4)C3)ccc21` (centres undefined), the inhibition is reported as 66.2% (active).
With `O=C(COC(=O)[C@H](Cc1ccccc1)NC(=O)c1cccs1)Nc1cc(F)ccc1F` the inhibition was -7.13% (inactive).
In the case of `CCCc1ccc(C(=O)COC(=O)CN2C(=O)NC3(CCCCC3C)C2=O)cc1` (centres undefined), the inhibition is reported as -23.9% (inactive).
For `O=C1[C@@H](c2ccccc2)[C@@H](c2ccccc2)N1c1cccnc1`, the inhibition was 3.04% (inactive).
With `O=C(Nc1ccc(NC(=O)c2ccco2)c(Cl)c1)c1cccc([N+](=O)[O-])c1` the inhibition was -6.79% (inactive).
For `O=C(Nc1ccc(S(=O)(=O)Nc2ncccn2)cc1)C12CC3CC(CC(C3)C1)C2`, the inhibition was -8.7% (inactive).
For `O=C(C1CC(=O)N(c2ccc(F)cc2)C1)N1CCN(c2ccccc2)CC1` (centres undefined), the inhibition was -3.64% (inactive).
With `O=C(CO/N=C/c1ccccc1O)NNC(=O)c1ccccc1Cl` the inhibition was 2.58% (inactive).
In the case of `COC(=O)CNC(=O)c1ccc(OC2CCN(C(=O)C3CC3)CC2)cc1`, the inhibition is reported as 2.53% (inactive).
With `Cc1n[nH]c(C)c1S(=O)(=O)N1CCCC(C(=O)NCC2COc3ccccc3O2)C1` (centres undefined) the inhibition was -6.84% (inactive).
With `O=C(c1cc(COc2ccc(F)c(F)c2)on1)N1CCOCC1` the inhibition was -5.07% (inactive).
In the case of `COc1ccccc1C(=O)C(O)c1ccccc1OC` (centres undefined), the inhibition is reported as -2.08% (inactive).
For `CN(C)CCN(Cc1ccccc1)S(=O)(=O)c1csc(C(N)=O)c1`, the inhibition was -12.9% (inactive).
In the case of `COc1ccc(CNc2nccs2)cc1`, the inhibition is reported as -0.35% (inactive).
With `Cc1ccc(O)c(NC(=S)NC(=O)COc2ccc(Br)cc2)c1` the inhibition was 58.4% (active).
In the case of `C=CCSc1nsc(NC(=O)Nc2cccc(C(C)=O)c2)n1`, the inhibition is reported as 46.6% (active).
For `COc1ccc(NC(=O)CSCc2ccc([N+](=O)[O-])cc2)cc1OC`, the inhibition was -6.67% (inactive).
For `COc1cc(OC)c(-n2cc(-c3ccc(Cl)cc3)[nH]c2=O)cc1Cl`, the inhibition was 39.3% (active).
With `Cc1nc(CNS(=O)(=O)c2ccc(Oc3ccccc3)cc2)cs1` the inhibition was 44.4% (active).
With `CC1(C)Oc2ccc(C(=O)N3CCOCC3)cc2N(CC(=O)Nc2ccccc2)C1=O` the inhibition was -10.5% (inactive).
In the case of `S=C(NCCC1=CCCCC1)Nc1ccccc1`, the inhibition is reported as 6.17% (inactive).
With `CC(C)=CCN1CCN(CCCc2ccccc2)CC1CCO` (centres undefined) the inhibition was -8.88% (inactive).
With `COc1cc(NC(=O)CCNC(=O)Cn2ccc3ccccc3c2=O)cc(OC)c1OC` the inhibition was 0.46% (inactive).
With `Cc1ccc(OCc2cc(C(=O)N(C)CCc3ccccc3)no2)cc1C` the inhibition was -11.5% (inactive).
With `CN(C)C=NC(=O)c1cccn1-c1ncc(C(F)(F)F)cc1Cl` the inhibition was 7.02% (inactive).
In the case of `CC[C@]12c3[nH]c4ccc(OC)cc4c3CCN1C(=O)C(CC(=O)NCc1ccco1)C[C@@H]2C(=O)N1CCN(C(=O)C2CC2)CC1` (some centres undefined), the inhibition is reported as -3.18% (inactive).
In the case of `CN(Cc1cccnc1)C(=O)c1cc(COc2ccc3ncccc3c2)on1`, the inhibition is reported as 41.8% (active).
For `CCCc1ccc(-c2csc(NC(=O)Cc3cccs3)n2)cc1`, the inhibition was -13.1% (inactive).
For `COc1ccc(-c2csc(NC(=O)COC(=O)Cc3ccc(Cl)cc3Cl)n2)cc1`, the inhibition was -7.84% (inactive).
With `CCOC(=O)N1CCN(C(=O)C2CCN(Cc3ccc(OC)cc3OC)CC2)CC1` the inhibition was -15.1% (inactive).
In the case of `COc1ccc(CCNC(=O)COc2ccc3c(c2)OCO3)cc1`, the inhibition is reported as -4.78% (inactive).
With `Cc1nc(CNS(=O)(=O)c2cc([N+](=O)[O-])ccc2C)cs1` the inhibition was -14.4% (inactive).
With `CCOC(=O)C1=C(C)N(C[C@@H]2CC[C@@H](Cc3ccc(-c4ccccc4)cc3)O2)C(=O)NC1c1ccc([N+](=O)[O-])cc1` (some centres undefined) the inhibition was -13.7% (inactive).
With `C/C(=N\NC(=O)CNC(=O)C(c1ccccc1)c1ccccc1)c1ccc(C)cc1` the inhibition was 30.7% (active).
In the case of `COc1ccc(CC(=O)Nc2nc(-c3ccc(F)c(F)c3)cs2)cc1OC`, the inhibition is reported as 55.3% (active).
For `Cc1ccccc1S(=O)(=O)N1[C@@H](c2cccc(Cl)c2)C(C(=O)O)=CC[C@H]1c1ccc(Cl)cc1`, the inhibition was -5.28% (inactive).
For `Cc1ccc(NC(=O)c2sccc2C)cc1[N+](=O)[O-]`, the inhibition was -13% (inactive).
With `CCc1ccccc1NC(=O)c1ccc2snnc2c1` the inhibition was -1.87% (inactive).
In the case of `Cc1cc(OC(=O)c2ccc(Cl)cc2)cc(=O)n1C`, the inhibition is reported as -3.96% (inactive).
In the case of `CC(=O)c1c(C)[nH]c(C(=O)COc2ccc3c(C)cc(=O)oc3c2)c1C`, the inhibition is reported as 1.48% (inactive).
For `COc1cccc(CNc2nc(C(F)(F)F)nc3ccccc23)c1`, the inhibition was -21.9% (inactive).
For `CCCN1C(=O)C(NS(=O)(=O)c2ccc(N)cc2)(C(F)(F)F)C(C(=O)OC)=C1C` (centres undefined), the inhibition was -9.93% (inactive).
In the case of `CCCCn1c(N)c(N(CCOC)C(=O)c2cccc(OCc3ccccc3)c2)c(=O)[nH]c1=O`, the inhibition is reported as -12.8% (inactive).
With `Cc1ccc(-n2[nH]c(C)c(/C=N/NC(=O)c3cccc([N+](=O)[O-])c3)c2=O)cc1C` the inhibition was -2.1% (inactive).
For `CC(OC(=O)/C=C/c1ccccc1)C(=O)Nc1ccc(C(N)=O)cc1` (centres undefined), the inhibition was -8.76% (inactive).
For `CC1(C)C2CCC1(C)C(OC(=O)c1ccc(O)cc1)C2` (centres undefined), the inhibition was 76.2% (active).
In the case of `Cc1ccnc(-n2sc3ccccc3c2=O)n1`, the inhibition is reported as 46.3% (active).
For `COc1ccc(-c2nnc(SCC(=O)c3ccc4c(c3)OCCO4)o2)cc1`, the inhibition was -4.45% (inactive).
In the case of `CCOC(=O)Cc1cc(=O)[nH]c(=O)[nH]1`, the inhibition is reported as -1.68% (inactive).
With `COc1ccc(-c2noc(CCC(=O)N3CCN(c4cccc(C)c4)CC3)n2)cc1` the inhibition was -7.6% (inactive).
In the case of `O=C(/C=C/c1ccc(F)cc1)Nc1cccc(S(=O)(=O)Nc2cccc(C(F)(F)F)c2)c1`, the inhibition is reported as -1.97% (inactive).
For `CN(c1ccccc1)S(=O)(=O)c1cc(C(=O)N2CCN(c3ncccn3)CC2)ccc1Cl`, the inhibition was -18.9% (inactive).
In the case of `Cn1nc(C(F)(F)F)c(C(=O)Nc2cccc(C(F)(F)F)c2)c1SCc1ccc(Cl)cc1`, the inhibition is reported as 56.3% (active).
In the case of `Cc1ccccc1NC(=S)NC(=O)Cc1ccc(Cl)cc1`, the inhibition is reported as 2.02% (inactive).
In the case of `CCOC1CCCCC1NS(=O)(=O)c1ccc(Cl)cc1` (centres undefined), the inhibition is reported as -18.7% (inactive).
With `O=C(NCCc1ccc(Cl)cc1Cl)c1cc([N+](=O)[O-])c[nH]c1=O` the inhibition was 26.2% (active).
